Experimental data collected from several papers.
Each line is one published result; the experiments were not run side by side.
Read-out: cell growth or viability

SMILES | cell line | technique | tested at | time | quantity | value
OCc1ccc(-c2nn(Cc3ccccc3F)c3ccccc23)o1 | RBE | ATP luminescence | 46 µM | 72 h | inhibition | 68%
COc1ccc2/c(=N/c3ccccc3NC(=O)N3CCOCC3)cc(-c3ccc4c(c3)OCCO4)oc2c1 | MDA-MB-468 | CCK-8 | 1 µM |  | inhibition | 18.7%
OCc1ccc(-c2nn(Cc3ccccc3)c3ccccc23)o1 | RBE | ATP luminescence | 46 µM | 72 h | inhibition | 75%
O=C(NO)c1ccc(CC(=O)N(CCO)c2ccccc2)cc1 | HBL1 | ATP luminescence | 0.5 µM | 5 days | viability | 117%
NCCC(=O)Nc1ccccc1/N=c1\cc(-c2ccc3c(c2)OCCO3)oc2cc(F)ccc12 | MDA-MB-468 | CCK-8 | 1 µM |  | inhibition | 31.2%
COc1cccc(Cn2nc(-c3ccc(CN)o3)c3ccccc32)c1 | RBE | ATP luminescence | 46 µM | 72 h | inhibition | 78%
NCC(=O)Nc1ccccc1/N=c1\cc(-c2ccc3c(c2)OCCO3)oc2ccccc12 | MDA-MB-468 | CCK-8 | 1 µM |  | inhibition | 4.61%
CCN(Cc1ccccc1C)c1ccc(CO)c(Cl)c1 | RBE | ATP luminescence | 46 µM | 72 h | inhibition | 87%
CN(C)CCN(C)C(=O)c1ccc(-c2nc3ccc4[nH]ncc4c3c3c2CCCCC3)nc1 | MV4-11 | resazurin |  | 72 h | GI50 | 1200 nM
OCc1ccc(-c2nn(Cc3ccccc3)c3ccccc23)s1 | RBE | ATP luminescence | 46 µM | 72 h | inhibition | 30%
O=C(NCCCN1CCOCC1)c1ccc(-c2nc3ccc4[nH]ncc4c3c3c2CCCC3)cc1 | MV4-11 | resazurin |  | 72 h | GI50 | 413 nM
NCC(=O)Nc1ccccc1/N=c1\cc(-c2ccc3c(c2)OCO3)oc2ccccc12 | MDA-MB-468 | CCK-8 | 1 µM |  | inhibition | 3.86%
Cc1n[nH]c2ccc3nc(-c4ccc(C(=O)NCCN(C)C)cc4)c4c(c3c12)CCC(F)(F)C4 | MV4-11 | resazurin |  | 72 h | GI50 | 132 nM
O=C(Nc1ccccc1/N=c1\cc(-c2ccc3c(c2)OCO3)oc2ccccc12)N1CCNCC1 | MDA-MB-468 | CCK-8 | 1 µM |  | inhibition | -5.89%
CN(C)CCN(C)C(=O)c1ccc(-c2nc3ccc4[nH]ncc4c3c3c2CC(F)(F)CC3)cc1 | MV4-11 | resazurin |  | 72 h | GI50 | 748 nM
NCC(=O)Nc1ccccc1/N=c1\cc(-c2ccc3c(c2)OCO3)oc2c([N+](=O)[O-])cccc12 | MDA-MB-468 | CCK-8 | 1 µM |  | inhibition | 5.28%
COc1ncccc1Cn1nc(-c2ccc(CO)o2)c2ccccc21 | RBE | ATP luminescence |  |  | IC50 | 229 nM
CC(=O)OC[C@H]1O[C@@H](n2cnc(N)nc2=O)[C@H](OC(C)=O)[C@@H]1OC(C)=O | HBL1 | ATP luminescence | 1 µM | 5 days | viability | 94.3%
CN(C)CCNC(=O)c1ccc(-c2nc3ccc4[nH]ncc4c3c3c2CCCCC3)cn1 | MV4-11 | resazurin |  | 72 h | GI50 | 146 nM
COCCC(=O)Nc1ccccc1/N=c1\cc(-c2ccc3nc(N)oc3c2)oc2ccccc12 | MDA-MB-468 | CCK-8 | 1 µM |  | inhibition | 0.9%
O=C(CCCCCCSc1ccc2ccccc2c1)NO | HBL1 | ATP luminescence | 0.5 µM | 5 days | viability | 113%
O=C(NCCCN1CCCCC1)c1ccc(-c2nc3ccc4[nH]ncc4c3c3c2CCCC3)cc1 | MV4-11 | resazurin |  | 72 h | GI50 | 2400 nM
NCCC(=O)Nc1cccc(/N=c2\cc(-c3ccc4c(c3)OCO4)oc3ccccc23)c1 | MDA-MB-468 | CCK-8 | 1 µM |  | inhibition | 3.6%
OCc1ccc(-c2nn(Cc3ccccc3)c3ccc(F)cc23)o1 | RBE | ATP luminescence |  |  | IC50 | 977 nM
O=C(NCCc1ccccn1)c1ccc(-c2nc3ccc4[nH]ncc4c3c3c2CCCC3)cc1 | MV4-11 | resazurin |  | 72 h | GI50 | 1000 nM
O=C(Nc1cccc(Br)c1)c1cccc(S(=O)(=O)N2CCCCCC2)c1 | HBL1 | ATP luminescence | 1 µM | 5 days | viability | 101%
CCN(Cc1c(F)cccc1OC)c1ccc(CO)c(Cl)c1 | RBE | ATP luminescence | 46 µM | 72 h | inhibition | 65%
COCCCNC(=O)c1ccc(-c2nc3ccc4[nH]ncc4c3c3c2CCCC3)cc1 | MV4-11 | resazurin |  | 72 h | GI50 | 2900 nM
